Results pooled from the literature.
Protocols differ between the studies behind these lines.
Target: Dual specificity tyrosine-phosphorylation-regulated kinase 2 (DYRK2, Homo sapiens, UniProt Q92630)
Technique: competition with immobilised ligand
Residues used in one study (Q92630 1-601): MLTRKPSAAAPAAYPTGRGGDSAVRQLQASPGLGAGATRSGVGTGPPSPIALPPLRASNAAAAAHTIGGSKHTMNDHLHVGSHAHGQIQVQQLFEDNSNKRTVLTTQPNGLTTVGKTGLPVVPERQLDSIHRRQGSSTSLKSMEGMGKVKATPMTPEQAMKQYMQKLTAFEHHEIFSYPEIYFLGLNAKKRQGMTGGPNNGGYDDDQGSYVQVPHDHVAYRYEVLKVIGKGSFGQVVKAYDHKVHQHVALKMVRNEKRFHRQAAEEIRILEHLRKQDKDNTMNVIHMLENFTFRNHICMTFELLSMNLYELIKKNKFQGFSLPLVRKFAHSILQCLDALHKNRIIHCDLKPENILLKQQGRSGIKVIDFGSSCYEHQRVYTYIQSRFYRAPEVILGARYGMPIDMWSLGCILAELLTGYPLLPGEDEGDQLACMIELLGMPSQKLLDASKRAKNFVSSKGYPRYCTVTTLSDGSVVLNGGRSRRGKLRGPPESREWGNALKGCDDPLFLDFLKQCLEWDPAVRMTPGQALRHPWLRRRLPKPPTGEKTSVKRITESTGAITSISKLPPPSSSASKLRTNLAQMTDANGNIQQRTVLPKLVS

SMILES | observed | concentration | remaining binding
CCN1CCN(Cc2ccc(C(=O)Nc3ccc(C)c(Oc4ccc5c(c4)CC(=O)N5)c3)cc2C(F)(F)F)CC1 | binding | 1 µM | 95%
COc1cnc(Nc2cccc(S(N)(=O)=O)c2)nc1N1CCN(c2ccccc2)C(=O)C1 | binding | 1 µM | 56%
C=CC(=O)N1CCC(C(=O)NCC(=O)N2CCN(c3nc(-c4cnc(N)nc4C(F)F)nc(N4CCOCC4)n3)CC2)CC1 | binding | 1 µM | 80%
CCCOc1ccc([C@H]2[C@H](C(=O)O)[C@@H](c3ccc4c(c3)OCO4)CN2CC(=O)Nc2c(CC)cccc2CC)cc1 | cell-free assay | 1 µM | 74%
Cc1cnc(Nc2ccc(C(=O)N3CCC(N4CCCC4)CC3)cc2)nc1-c1cc2ccccc2s1 | binding | 1 µM | 1.3%
c1cncc(-c2cccc(Nc3nccc(NC4CCCCC4)n3)c2)c1 | binding | 10 µM | 78%
O=C(c1ccc(Nc2ncc(Cl)c(-c3cc4ccccc4s3)n2)cc1)N1CCC(N2CCCC2)CC1 | binding | 1 µM | 3.1%
C[C@@]1(Cc2ccc(C#N)cc2)C(=O)N(c2cc(Cl)cc(Cl)c2)c2ncc(C(=O)NC3(c4nc(C5CCC5)no4)CC3)n21 | cell-free assay | 1 µM | 93%
O=C(c1ccc(Nc2nccc(-c3cc4ccccc4s3)n2)cc1)N1CCC(N2CCCC2)CC1 | binding | 1 µM | 3.9%
COc1ncc2cc3ccccc3nc2c1C#N | cell-free assay | 5 µM | 85%
CO[C@@H](C)c1c(Nc2ccc([C@H](N(C)C(=O)C3CCS(=O)(=O)CC3)C(F)(F)F)cc2)cnc2cc(Cl)nn12 | cell-free assay | 1 µM | 89%
O=C(NCC1CCOCC1)c1n[nH]cc1NC(=O)c1c(F)cccc1F | binding | 1 µM | 8.3%
C[C@H](c1ccc(F)cc1)N(Cc1cccc(C(=O)O)c1)C(=O)c1cnc2ccccc2c1 | cell-free assay | 1 µM | 85%
Nc1ncc2c(n1)-c1c([nH]c3ccc(C#CC4CC4)cc13)CCCC2 | binding | 1 µM | 100%
